Source: ChEMBL document CHEMBL2429774, “Synthesis and biological evaluation of novel 1,6-diaryl pyridin-2(1H)-one analogs” (Eur J Med Chem, 2013)
Activity calls are given as the source filed them. No cut-off for these calls is given here.

Legend:
HepG2 [1] = test: Cytotoxicity against human HepG2 cells after 72 hrs by spectrophotometry; assay type: functional, cell-based; conditions: HepG2, 72 h
Method in brief: (§1)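 Cells grown as monolayers in DMEM with 10% FBS, penicillin and streptomycin at 37 °C, 5% CO₂. Seeded at 5 × 10³ cells/well and exposed for 72 h. Medium changed, then another day of incubation. XTT (1 mg/mL) plus PMS added in serum-free medium for 4 h at 37 °C, read at 492 nm. Percent of control growth = treated/control absorbance × 100 (n = 3). GI50 taken from the linear portion of the curve.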

SK-OV-3 = test: Cytotoxicity against human SKOV3 cells after 72 hrs by spectrophotometry; assay type: functional, cell-based; conditions: SK-OV-3, 72 h; method in brief: as §1
H22 [2] = test: Antitumor activity against mouse H22 cells transfected in nude mouse assessed as tumor growth inhibition at 10 mg/kg, qd after 7 days relative to control; assay type: functional; conditions: H22, 168 h, read-out: TGI
Method in brief: (§2)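 Female SPF/ICR athymic nude mice, 4–5 weeks old (24 ± 2 g), received H22 cells (1 × 10⁶ per animal) s.c. into the armpit. Dosing started once tumors were detectable by fluorescent macro-imaging and was given once daily for 7 days. Animals were then killed and solid tumors excised and weighed. Inhibition = (mean vehicle tumor weight − mean treated)/mean vehicle × 100%. n = 6 per group at start.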

HepG2 [3] = test: Cell cycle arrest in human HepG2 cells assessed as accumulation at G2/M phase at 62.5 nM after 24 hrs by flow cytometry; assay type: functional, cell-based
Method in brief: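 After treatment, cells were harvested, washed in PBS and resuspended in 1 mL 0.1% sodium citrate containing 0.05 mg propidium iodide and 50 µg RNase for 30 min at room temperature in the dark. DNA content was measured by flow cytometry, with at least three experiments run.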

H22 [4] = test: Antitumor activity against mouse H22 cells transfected in nude mouse assessed as tumor growth inhibition at 200 mg/kg, qd after 7 days relative to control; assay type: functional; conditions: H22, 168 h, read-out: TGI; method in brief: as §2
H22 [5] = test: Antitumor activity against mouse H22 cells transfected in nude mouse assessed as tumor growth inhibition at 50 mg/kg, qd after 7 days relative to control; assay type: functional; conditions: H22, 168 h, read-out: TGI; method in brief: as §2

Compound | IC50 (HepG2 [1]) [nM] | IC50 (SK-OV-3) [nM] | inhibition in vivo at 10 mg/kg (H22 [2]) [%] | Activity (HepG2 [3]) | inhibition in vivo at 200 mg/kg (H22 [4]) [%] | inhibition in vivo at 50 mg/kg (H22 [5]) [%]
COc1ccc(-c2cccc(=O)n2-c2cc(OC)c(OC)c(OC)c2)cc1OC | 513 | 545 |  |  |  | 
COc1cc(-n2c(-c3cccc4cc[nH]c34)cccc2=O)cc(OC)c1OC | 2400 | 138 |  |  |  | 
COc1cc(-c2cccc(=O)n2-c2ccncc2)cc(OC)c1OC | 2520 | 3020 |  |  |  | 
CC(=O)O[C@H]1C(=O)[C@@]2(C)[C@H]([C@H](OC(=O)c3ccccc3)[C@]3(O)C[C@H](OC(=O)[C@H](O)[C@@H](NC(=O)c4ccccc4)c4ccccc4)C(C)=C1C3(C)C)[C@]1(OC(C)=O)CO[C@@H]1C[C@@H]2O [PACLITAXEL] | 6 | 12 | 47 |  |  | 
COc1ccc(-c2cccc(=O)n2-c2cc(OC)c(OC)c(OC)c2)cc1OCc1ccccc1 | 269 | 2310 |  |  |  | 
COc1cc(-n2c(-c3ccc4c(c3)OCO4)cccc2=O)cc(OC)c1OC | < 10 | 64 |  | inactive | 27 | 17
COc1ccc(-n2c(-c3cc(OC)c(OC)c(OC)c3)cccc2=O)cc1OCc1ccccc1 | 3040 | 25500 |  |  |  | 
COc1cc(-c2cccc(=O)n2-c2cccc(F)c2)cc(OC)c1OC | 73 | 340 |  |  |  | 
COc1cc(-c2cccc(=O)n2-c2ccc3c(c2)OCO3)cc(OC)c1OC | 5410 | 14000 |  |  |  | 
COc1ccc(-n2c(-c3cc(OC)c(OC)c(OC)c3)cccc2=O)cc1O | 1220 | 1220 |  |  |  | 
COc1cc(-n2c(-c3ccncc3)cccc2=O)cc(OC)c1OC | 1780 | 1780 |  |  |  | 
COc1cc(-c2cccc(=O)n2-c2ccc(C(F)(F)F)cc2)cc(OC)c1OC | 10200 | 1920 |  |  |  | 
COc1ccc(-n2c(-c3cc(OC)c(OC)c(OC)c3)cccc2=O)cc1 | 5740 | 1540 |  |  |  | 
COc1cc(-n2c(-c3cccc(F)c3)cccc2=O)cc(OC)c1OC | 159 | 472 |  |  |  | 
COc1cc(-c2cccc(=O)n2-c2ccc(F)cc2)cc(OC)c1OC | > 100000 | 9740 |  |  |  | 
COc1ccc(-c2cccc(=O)n2-c2cc(OC)c(OC)c(OC)c2)cc1C | 129 | 583 |  |  |  | 
COc1ccc(-n2c(-c3cc(OC)c(OC)c(OC)c3)cccc2=O)cc1OC | 4870 | 14300 |  |  |  | 
COc1cc(-n2c(-c3cccc(O)c3)cccc2=O)cc(OC)c1OC | 34 | 1460 |  |  |  | 
COc1cc(-c2cccc(=O)n2-c2cc(OC)c(OC)c(OC)c2)cc(OC)c1OC | 5460 | 844 |  |  |  | 
COc1cc(-n2c(-c3ccc([N+](=O)[O-])cc3)cccc2=O)cc(OC)c1OC | < 10 | 201 |  | inactive | 61 | 31
COc1ccc(-c2cccc(=O)n2-c2cc(OC)c(OC)c(OC)c2)cc1 | < 10 | < 10 |  | inactive | 54 | 41
COc1ccc(-c2cccc(=O)n2-c2cc(OC)c(OC)c(OC)c2)cc1O | < 10 | < 10 |  | inactive | 40 | 27
COc1cc(-n2c(-c3ccc(OC(F)(F)F)cc3)cccc2=O)cc(OC)c1OC | 1960 | 461 |  |  |  | 
COc1cc(-c2cccc(=O)n2-c2ccc([N+](=O)[O-])cc2)cc(OC)c1OC | 941 | 311 |  |  |  | 
